In ChEMBL document CHEMBL1126107, “Structure-activity relationships of imidazo[4,5-f]quinoline partial structures and analogs. Discovery of pyrazolo[3,4-f]quinoline derivatives as potent immunostimulants” (1992):
≈ marks a conversion by molar mass, not a printed value.

How the values were obtained:
[1] = tested on: Escherichia coli; experiment: Minimum subcutaneous effective dose required to protect mice from systemic Escherichia coli; format: functional; details: sc, read-out: MED
Method in brief: (§1)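 Female NSA (CF-1) mice, 11–16 g, dosed sc with compound in pyrogen-free saline or water 24 h before ip injection of 0.5 mL E. coli N63 (~4×10^7 CFU/mL, from log-phase L broth culture). Subtherapeutic gentamicin given sc at 0.5, 4 and 24 h postinfection. Ten mice per group. Survival versus infected untreated controls. Minimum effective dose is the sc dose giving significant protection (p < 0.05). The 100%-protection dose is also reported.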

[2] = tested on: Escherichia coli; experiment: Effective dose at which 100% protection occurs in mice infected with Escherichia coli; format: functional; method in brief: as §1
[3] = tested on: Escherichia coli; experiment: In vitro antibacterial activity on sensitivity of Escherichia coli N63 to gentamicin at a concentration of 0 ug/mL; format: functional
Method in brief: (§2)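 Checkerboard broth microdilution of E. coli N63, inoculated from overnight BHI agar growth, in Mueller-Hinton broth with serial 2-fold dilutions of aminoquinoline and gentamicin. Overnight at 37 °C. Growth read as turbidity at 600 nm, corrected with uninoculated drug-containing wells for insoluble compound. Gentamicin MIC determined at each fixed aminoquinoline concentration.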

[4] = tested on: Escherichia coli; experiment: In vitro antibacterial activity on sensitivity of Escherichia coli N63 to gentamicin at a concentration of 1.56 ug/mL; format: functional; method in brief: as §2
[5] = tested on: Escherichia coli; experiment: In vitro antibacterial activity on sensitivity of Escherichia coli N63 to gentamicin at a concentration of 12.5 ug/mL; format: functional; method in brief: as §2
[6] = tested on: Escherichia coli; experiment: In vitro antibacterial activity on sensitivity of Escherichia coli N63 to gentamicin at a concentration of 25 ug/mL; format: functional; method in brief: as §2
[7] = tested on: Escherichia coli; experiment: In vitro antibacterial activity on sensitivity of Escherichia coli N63 to gentamicin at a concentration of 3.13 ug/mL; format: functional; method in brief: as §2
[8] = tested on: Escherichia coli; experiment: In vitro antibacterial activity on sensitivity of Escherichia coli N63 to gentamicin at a concentration of 50 ug/mL; format: functional; method in brief: as §2
[9] = tested on: Mus musculus; experiment: Effect of interval between drug treatment and challenge on activity in the mouse protection assay 0 days prior to infection at 1.7 mg/Kg; format: functional
Method in brief: (§3)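 Female NSA (CF-1) mice, 11–16 g, given compound sc in pyrogen-free saline or water (suspensions homogenized) at 6, 3, 1 or 0 days before ip challenge with 0.5 mL E. coli N63 (~4×10^7 CFU/mL). Gentamicin sc at 0.5, 4 and 24 h postinfection. Ten mice per group. Percent protection = (dead in control − dead in treated) ÷ dead in control × 100.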

[10] = tested on: Mus musculus; experiment: Effect of interval between drug treatment and challenge on activity in the mouse protection assay 1 days prior to infection at 1.7 mg/Kg; format: functional; method in brief: as §3
[11] = tested on: Mus musculus; experiment: Effect of interval between drug treatment and challenge on activity in the mouse protection assay 3 days prior to infection at 1.7 mg/Kg; format: functional; method in brief: as §3
[12] = tested on: Mus musculus; experiment: Effect of interval between drug treatment and challenge on activity in the mouse protection assay 6 days prior to infection at 1.7 mg/Kg; format: functional; method in brief: as §3
[13] = tested on: Escherichia coli; experiment: Compound was evaluated for efficacy in murine systemic Escherichia coli infection with subtherapeutic gentamycin treatment; format: functional; details: read-out: PD50
Method in brief: (§4)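 Female NSA (CF-1) mice (11–16 g) were given test compound in pyrogen-free saline or water, or as a homogenized saline suspension, 24 h before ip challenge with 0.5 mL E. coli N63 (serotype O18) at about 4×10^7 CFU/mL. Gentamicin 0.5 mg/kg was given sc at 0.5, 4 and 24 h postinfection. Endpoint was survival, with 10 mice per group. PD50 was derived by probit analysis of pooled experiments.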

[14] = tested on: Escherichia coli; experiment: Compound was evaluated for efficacy in murine systemic Escherichia coli infection without subtherapeutic gentamycin treatment; format: functional; details: read-out: PD50
Method in brief: as §4, with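 “No gentamicin” for “Gentamicin 0.5 mg/kg”, “given.” for “given sc at 0.5, 4 and 24 h postinfection.”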

[15] = tested on: Escherichia coli; experiment: In vitro antibacterial activity on sensitivity of Escherichia coli N63 to gentamicin at a concentration of 6.25 ug/mL
[16] = tested on: Escherichia coli; experiment: In vitro antibacterial activity on sensitivity of Escherichia coli N63 to gentamicin at a concentration of 100 ug/mL; format: functional; method in brief: as §2
[17] = tested on: Mus musculus; experiment: Minimum subcutaneous effective dose required to protect mice from systemic Escherichia coli; ND=No dose response; format: functional, organism-based; method in brief: as §1

| Compound | minimal effective dose [1] [mg/kg] | ED100 [2] [mg/kg] | other results |
| --- | --- | --- | --- |
| COc1cccc(NC(=O)c2cccc3[nH]cnc23)c1 | > 50 |  |  |
| CCCCOc1ccc(Nc2cc(C)nc3ccc4[nH]cnc4c23)cc1 | 5 | 15 |  |
| COc1cccc(N(C)c2cc(C)nc3ccc4[nH]cnc4c23)c1 | > 50 |  |  |
| COc1cccc(Nc2cc(C)nc3ccc4[nH]ncc4c23)c1 | > 50 |  |  |
| COc1cccc(Nc2cc(C)nc3ccc4c[nH]nc4c23)c1 | 6 | 17 | MIC [3]: 0.25 µg/mL (≈ 0.821 µM); MIC [4]: 0.25 µg/mL (≈ 0.821 µM); MIC [5]: 0.25 µg/mL (≈ 0.821 µM); MIC [6]: 0.25 µg/mL (≈ 0.821 µM); MIC [7]: 0.25 µg/mL (≈ 0.821 µM); MIC [8]: 0.25 µg/mL (≈ 0.821 µM); Protection [9]: 0%; Protection ([10]; in the assay text read “25 mg/Kg” for “1.7 mg/Kg”): 100%; Protection [11]: 100%; Protection [12]: 88%; ED50 [13]: 4.2 mg/kg; ED50 [14]: 9.8 mg/kg; MIC [15]: 0.25 µg/mL (≈ 0.821 µM) |
| COc1cccc(Nc2cc(C)nc3ccc4[nH]cnc4c23)c1 | 6 | 50 |  |
| Cc1cc(Nc2ccc(C#N)cc2)c2c(ccc3[nH]cnc32)n1 | 2 | 2 |  |
| O=C(Nc1ccc(OCC2CCCCC2)cc1)c1cccc2[nH]cnc12 | > 50 |  |  |
| N#Cc1ccc(NC(=O)c2cccc3[nH]cnc23)cc1 | > 50 |  |  |
| Cc1cc(Nc2ccc(OCc3ccccc3)cc2)c2c(ccc3c[nH]nc32)n1 | 2 | 6 |  |
| COc1cccc(Nc2cc(C)nc(C)c2C(C)O)c1 (stereo not drawn) | > 100 |  |  |
| CCCCc1ccc(Nc2cc(C)nc3ccc4[nH]cnc4c23)cc1 | 5 | 15 |  |
| COc1cccc(Nc2cc(C)nc3ccccc23)c1 | > 50 |  |  |
| COc1cccc(Nc2cc(C)nc(C)c2C(C)=O)c1 | > 100 |  |  |
| Cc1cc(NC2CCCCC2)c2c(ccc3[nH]cnc32)n1 | 6 | 6 |  |
| Cc1cc(Nc2ccc(OCC3CCCCC3)cc2)c2c(ccc3[nH]cnc32)n1 | 1 | 5 | MIC [3]: 0.5 µg/mL (≈ 1.29 µM); MIC [4]: 0.25 µg/mL (≈ 0.647 µM); MIC [16]: 0.063 µg/mL (≈ 0.163 µM); MIC [5]: 0.125 µg/mL (≈ 0.323 µM); MIC [6]: 0.125 µg/mL (≈ 0.323 µM); MIC [7]: 0.25 µg/mL (≈ 0.647 µM); MIC [8]: 0.063 µg/mL (≈ 0.163 µM); Protection [9]: 0%; Protection [10]: 60%; Protection [11]: 40%; Protection [12]: 0%; ED50 [13]: 0.5 mg/kg; ED50 [14]: 1.5 mg/kg; MIC [15]: 0.25 µg/mL (≈ 0.647 µM) |
| Cc1cc(Nc2ccc(OCc3ccccc3)cc2)c2c(ccc3[nH]ncc32)n1 |  |  | MED [17]: No dose response |
| CCCCc1ccc(Nc2cc(C)nc3ccccc23)cc1 | > 50 |  |  |
| O=C(NC1CCCCC1)c1cccc2[nH]cnc12 | > 50 |  |  |
| COc1cccc(Sc2cc(C)nc3ccc4[nH]cnc4c23)c1 | > 50 |  |  |
| Cc1cc(Nc2ccc(OCc3ccccc3)cc2)c2ccccc2n1 | > 50 |  |  |
| COc1cccc(Nc2cc(C)nc(C)c2/C(C)=N/O)c1 | > 100 |  |  |
| CCCCOc1ccc(Nc2cc(C)nc3ccccc23)cc1 | > 50 |  |  |
